In ChEMBL document CHEMBL3045579, “Herbicidal activity of cineole derivatives” (2010) one finds Ratio, Activity and inhibition data, which are given here for four compounds.

The source made the active and inactive calls. No cut-off for these calls is given here.

Common to all, as to assay type: functional
Test [1] has as its system Radish. In words: Pre-emergence herbicidal activity against Raphanus sativus var.Long scarlet (radish) seeds assessed as shoot length at 0.1 mol/l at 25 degC after 72 hr by laboratory-based agar medium bioassay relative to 1,8-Cineole. The method, boiled down: (§1)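 Agar-plate assay as above: compound in organic solvent evaporated onto Ca/B water agar, 10 seeds × 5 dishes, 72 h at 25 °C in light. Germination, root length or shoot length at 0.1 mol L^-1 expressed relative to 1,8-cineole.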

The test system of test [2] is Lolium rigidum. In words: Pre-emergence herbicidal activity against Lolium rigidum seeds assessed as concentration required to suppress seed germination at 25 degC after 72 hr by laboratory-based agar medium bioassay.
In test [3] the test system is Radish. Kind of test: Pre-emergence herbicidal activity against Raphanus sativus var.Long scarlet (radish) seeds assessed as shoot length at 0.1 mol/l at 25 degC after 72 hr by laboratory-based agar medium bioassay relative to control. The method, boiled down: (§2)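 Solutions tested at 1 to 1 × 10^-4 mol L^-1. 10 seeds/dish, 5 randomized replicate dishes angled ~70°. Incubated 72 h at 25 °C in light. Solvent and no-solvent controls. Germination, root length and shoot length recorded.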

In test [4] the test system is Lolium rigidum. In words: Pre-emergence herbicidal activity against Lolium rigidum seeds assessed as root length at 0.1 mol/l at 25 degC after 72 hr by laboratory-based agar medium bioassay relative to 1,8-Cineole. The method, boiled down:
as §1

In test [5] the test system is Radish. Kind of test: Pre-emergence herbicidal activity against Raphanus sativus var.Long scarlet (radish) seeds assessed as root length at 0.1 mol/l at 25 degC after 72 hr by laboratory-based agar medium bioassay relative to control. The method, boiled down: as §2
Test [6] concerns Radish. Kind of test: Pre-emergence herbicidal activity against Raphanus sativus var.Long scarlet (radish) seeds assessed as seed germination at 0.1 mol/l at 25 degC after 72 hr by laboratory-based agar medium bioassay relative to 1,8-Cineole. The method, boiled down: as §1
The subject of test [7] is Radish. Kind of test: Pre-emergence herbicidal activity against Raphanus sativus var.Long scarlet (radish) seeds assessed as seed germination at 0.1 mol/l at 25 degC after 72 hr by laboratory-based agar medium bioassay relative to control. The method, boiled down:
as §2

The subject of test [8] is Lolium rigidum. In words: Pre-emergence herbicidal activity against Lolium rigidum seeds assessed as shoot length at 0.1 mol/l at 25 degC after 72 hr by laboratory-based agar medium bioassay relative to control. The method, boiled down:
as §2

The test system of test [9] is Lolium rigidum. In words: Pre-emergence herbicidal activity against Lolium rigidum seeds assessed as shoot length at 0.1 mol/l at 25 degC after 72 hr by laboratory-based agar medium bioassay relative to 1,8-Cineole. The method, boiled down: as §1
Test [10] concerns Lolium rigidum. In words: Pre-emergence herbicidal activity against Lolium rigidum seeds assessed as seed germination at 0.1 mol/l at 25 degC after 72 hr by laboratory-based agar medium bioassay relative to 1,8-Cineole. The method, boiled down: as §1
For test [11], the system named is Radish. In words: Pre-emergence herbicidal activity against Raphanus sativus var.Long scarlet (radish) seeds assessed as concentration required to suppress seed germination at 25 degC after 72 hr by laboratory-based agar medium bioassay.
Test [12] relates to Radish. Kind of test: Pre-emergence herbicidal activity against Raphanus sativus var.Long scarlet (radish) seeds assessed as concentration required to suppress root growth at 25 degC after 72 hr by laboratory-based agar medium bioassay.
In test [13] the test system is Lolium rigidum. In words: Pre-emergence herbicidal activity against Lolium rigidum seeds assessed as root length at 0.1 mol/l at 25 degC after 72 hr by laboratory-based agar medium bioassay relative to control. The method, boiled down:
as §2

Test [14] has as its system Lolium rigidum. In words: Pre-emergence herbicidal activity against Lolium rigidum seeds assessed as seed germination at 0.1 mol/l at 25 degC after 72 hr by laboratory-based agar medium bioassay relative to control. The method, boiled down:
as §2

Test [15] has as its system Radish. In words: Pre-emergence herbicidal activity against Raphanus sativus var.Long scarlet (radish) seeds assessed as concentration required to suppress shoot growth at 25 degC after 72 hr by laboratory-based agar medium bioassay.
The test system of test [16] is Radish. In words: Pre-emergence herbicidal activity against Raphanus sativus var.Long scarlet (radish) seeds assessed as root length at 0.1 mol/l at 25 degC after 72 hr by laboratory-based agar medium bioassay relative to 1,8-Cineole. The method, boiled down: as §1
Test [17] relates to Lolium rigidum. Kind of test: Pre-emergence herbicidal activity against Lolium rigidum seeds assessed as concentration required to suppress shoot growth at 25 degC after 72 hr by laboratory-based agar medium bioassay.
Test [18] deals with Lolium rigidum. In words: Pre-emergence herbicidal activity against Lolium rigidum seeds assessed as concentration required to suppress root growth at 25 degC after 72 hr by laboratory-based agar medium bioassay.

Consider `CC1(C)O[C@]2(C)CC[C@@H]1[C@@H](O)C2` (racemic) [3-exo-hydroxy-1,8-cineole], for which the Ratio in [1] is listed as 1.4; in test [4] it was 1.3; in test [6] it was 14.2; in test [9], 2.8; in test [10], 11.6; in test [16] it was 1.4. Moreover, the Activity is 0.1 mol/L in test [2]; 46.5% in [3]; 26.8% in [5]; 2.4% in [7]; 10.2% in test [8]; 0.1 mol/L in test [11]. Further, the Activity came to 0.01 mol/L in test [12]; 16.6% in [13]; 2.6% in test [14]; 0.1 mol/L in test [15]; 0.01 mol/L in test [17]; 0.1 mol/L in [18].
Take `O=C(O)c1ccccc1` [BENZOIC ACID]: the inhibition result in [1], in test [4], in [6], in test [9], in test [10] and in test [16] was “Active” throughout. Further, the Activity in [2] came to 0.01 mol/L; in test [3] it was 0%; in test [5], 0%; in test [7] it was 0%; in [8] it was 0%; in [11], 0.1 mol/L. For the same compound, the Activity in [12] was found to be 0.01 mol/L; in test [13], 0%; in test [14], 0%; in test [15], 0.01 mol/L; in test [17], 0.0001 mol/L; in test [18], 0.0001 mol/L.
Turning to `CC(C)(C)CC(=O)O` [T-BUTYLACETIC ACID], the inhibition entry in test [1], in [4], in [6], in test [9], in [10] and in test [16] was “Active” throughout. Moreover, the Activity in test [2] was 0.01 mol/L; in test [3] it was 0%; in [5], 0%; in [7] it was 0%; in [8] it was 0%; in [11], 0.1 mol/L. Also, the Activity was determined as 0.01 mol/L in test [12]; 0% in [13]; 0% in test [14]; 0.1 mol/L in test [15]; 0.0001 mol/L in test [17]; 0.0001 mol/L in test [18].
Take `CCCCCC(=O)O` [HEXANOATE]: the inhibition result in test [1], in test [4], in [6], in test [9], in test [10] and in test [16] was “Active” throughout. Also, the Activity is given as 0.01 mol/L in [2]; 0% in test [3]; 0% in [5]; 0% in test [7]; 0% in test [8]; 0.1 mol/L in [11]. The Activity was determined as 0.001 mol/L in test [12]; 0% in [13]; 0% in test [14]; 0.1 mol/L in [15]; 0.0001 mol/L in test [17]; 0.0001 mol/L in test [18].
